Read-outs that look alike come from different tables or passages of the source.
Columns and labels:
[1] = tested on: MM cells; test: PI sensitization of MM cell lines; format: cell-based, human
[2] = tested on: MM cells; test: Single-agent anti-MM cell viability; format: cell-based, human; conditions: read-out: EC50, single-agent anti-MM activity; 24 h of exposure
Outline: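 Myeloma cells were seeded at 3×10^4 cells/well and exposed to test compound alone. Viability was read by CellTiter-Glo luminescence (470 nm, 1-s integration), and EC50 was derived from dose–response curves.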

[3] = target: PDIA1 (Homo sapiens, UniProt P07237); test: Insulin reduction assay; format: biochemical
Sequence of PDIA1 (P07237 18-508): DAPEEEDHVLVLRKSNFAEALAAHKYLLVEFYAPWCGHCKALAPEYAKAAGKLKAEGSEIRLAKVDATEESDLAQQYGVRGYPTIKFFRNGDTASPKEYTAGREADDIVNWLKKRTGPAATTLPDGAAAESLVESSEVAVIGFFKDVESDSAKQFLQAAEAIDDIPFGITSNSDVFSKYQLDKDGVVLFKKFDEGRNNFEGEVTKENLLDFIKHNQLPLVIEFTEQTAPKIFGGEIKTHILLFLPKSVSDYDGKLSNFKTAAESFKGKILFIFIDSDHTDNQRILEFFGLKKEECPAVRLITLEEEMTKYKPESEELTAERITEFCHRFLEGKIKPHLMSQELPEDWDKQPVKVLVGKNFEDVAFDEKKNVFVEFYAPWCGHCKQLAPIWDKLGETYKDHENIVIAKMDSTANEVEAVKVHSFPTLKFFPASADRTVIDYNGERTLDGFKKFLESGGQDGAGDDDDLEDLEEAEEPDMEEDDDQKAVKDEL
Outline: (§1)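 The assay measured reductase activity of recombinant PDI family isoforms through insulin reduction, followed as insulin aggregation (turbidity) kinetic traces. A dose range of test compound was applied. IC50 values were extrapolated from 10-dose inhibition curves.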

[4] = tested on: PDIA3; test: Insulin reduction assay; format: biochemical
Outline: as §1

[5] = tested on: PDIA4; test: Insulin reduction assay; format: biochemical
Outline: as §1

[6] = tested on: TXNDC5; test: Insulin reduction assay; format: biochemical
Outline: as §1

[7] = tested on: PDIA6; test: Insulin reduction assay; format: biochemical
Outline: as §1

[8] = Stability against oxidative metabolism by human liver microsomes; format: in vitro ADME
[9] = Stability in serum, simulated gastric and intestinal fluids; format: in vitro ADME
[10] = Pharmacokinetics in CD-1 mice; format: in vivo, mouse
Outline: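 CD-1 mice received a single dose of test compound, either i.v. at 2 mg/kg or p.o. at 5 mg/kg. Plasma drug concentrations were followed over 24 h by an optimized LC-MS method. Oral bioavailability and terminal half-life were derived from these plasma profiles.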

[11] = tested on: Vk*MYC transgenic mice; test: Vk*MYC transgenic mouse model of MM; format: in vivo; conditions: 2 mg/kg i.p. days 1, 3, 5 of each week for 2 weeks; three mice; P=0.0135
[12] = tested on: MM.1S cells; format: in vivo
[13] = mouse, in vivo
[14] = tested on: MM.1S BzR cells; test: Btz re-sensitization of PI-resistant MM cells; format: cell-based; conditions: screening hit, low micromolar E61
[15] = tested on: normal cells; test: PI sensitization in normal cells; format: cell-based; conditions: PBMCs, WBCs, MRC-5, Wi-38, HFF, MEF; Btz and Crflz
Outline: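 Normal human PBMCs, lymphocytes, lung (MRC-5, Wi-38) and foreskin (HFF) fibroblasts, and mouse MEF fibroblasts were seeded at 3×10^4 cells/well. Cells received 8-dose Btz or Crflz curves with or without 5 µM test compound. Viability was measured by CellTiter-Glo luminescence. Fold change = PI EC50 without / EC50 with test compound; >1 denotes sensitization, <1 protection.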

[16] = tested on: RPMI-8226 cells; test: Effect on dexamethasone activity in dexamethasone resistant cells; format: cell-based; conditions: dexamethasone resistant RPMI-8226 cells
[17] = tested on: MM.1S BzR cells; test: Effect on lenalidomide or doxorubicin cytotoxicity; format: cell-based
[18] = tested on: 20S proteasome; test: Chymotrypsin-like activity of the 20S proteasome; format: biochemical
[19] = tested on: MM.1S BzR cells; test: NSG mouse xenotransplant model with MM.1S BzR cells; format: in vivo
Outline: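 Mice implanted i.v. with PI-resistant MM.1S BzR cells; test compound at 50 mg/kg i.p. daily versus vehicle, from day 21 post-implant. Read-out: Kaplan–Meier survival. In a parallel cohort, mice were sacrificed on day 49 and % CD138+ cells in bone marrow biopsies was quantified (vehicle N=8, treated N=7), compared by t-test.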

[20] = E64FC26 2 mg/kg i.p. 3 days/week, N=9

For `CCCCCCCC/C=C1\C=C(C(F)(F)F)c2cc(O)c(O)cc21` [E64FC26], the “potency relative to E61 in cellular models of PI sensitization” value [1] was over 10 times, the “concentrations highly synergistic with PIs” value ([1]; MM.1S BzR and U266 BzR cells, Btz) was at least 200 nM and the “average increase in PI sensitivity” value ([1]; cells treated with empirically determined EC10–20 of the PDI inhibitor) was 6–7 fold. For the same compound, the EC50 [2] was 590 nM, the “potency relative to E61 as inhibitor of PDI activity in vitro” value [3] was over 50 times and the IC50 ([3]; read-out: IC50 against PDIA1, insulin reduction assay) was 1900 ± 100 nM. For the same compound, the “inhibition of PDIA3 (qualitative)” value [4] was “inhibited”, the “inhibition of PDIA4 (qualitative)” value [5] was “inhibited” and the “inhibition of TXNDC5 (qualitative)” value [6] was “inhibited”. The “inhibition of PDIA6 (qualitative)” value [7] was “inhibited”, the “calculated intrinsic clearance in human liver microsomes” value [8] was 6.22 ± 0.98 µL/min/mg and the “stability in serum, simulated gastric and intestinal fluids, and human liver microsomes compared to E61” value [9] was “increased stability”. The oral bioavailabilty ([10]; p.o. 5 mg/kg, i.v. 2 mg/kg) was 34%, the Cmax ([10]; read-out: maximum concentration (Cmax), single oral dose of 5 mg/kg, plasma) was about 400 nM and the terminal half-life ([10]; single oral dose of 5 mg/kg) was 9.5 h. For the same compound, the “average decrease in serum M-protein” value [11] was 33 ± 7.9%, the “increase in median survival over vehicle” value [12, 20] was 2 weeks and the “increase in median survival over vehicle (percent)” value [12, 20] was 40%. For the same compound, the “mice alive on day 36” value ([12]; E64FC26 2 mg/kg i.p. 3 days/week, vehicle 0% (0/9)) was 100%, the “overt toxicity or body weight fluctuations” value ([12]; mouse, in vivo) was “No overt toxicity or body weight fluctuations” and the “blood serum chemistry markers (toxicology)” value [13] was “mild thrombocytopenia and neutropenia”.

In the case of `O=C(O)/C=C/c1ccc(O)c(O)c1` [caffeic acid, reference compound], the “enhancement of the sensitivity of MM cells to PIs (qualitative)” value [1] is reported as “failed to enhance” and the “PDI reductase activity in vitro (qualitative)” value [3] is reported as “no activity”.

With `CC(C)C[C@H](NC(=O)[C@H](Cc1ccccc1)NC(=O)c1cnccn1)B(O)O` [Btz, bortezomib, reference compound] the “increase in median survival over vehicle” value ([12]; Btz 0.25 mg/kg i.p. 2 days/week, E64FC26 2 mg/kg i.p. 3 days/week, N=8) was 6 days.

For PACMA 31 [reference compound], the “inhibition of PDIA3 (qualitative)” value [4] was “failed to inhibit”, the “inhibition of PDIA4 (qualitative)” value [5] was “inhibited” and the “inhibition of TXNDC5 (qualitative)” value [6] was “inhibited”. The “inhibition of PDIA6 (qualitative)” value [7] was “inhibited”.

In the case of `CCCCCCCCOC(=O)/C=C/c1ccc(O)c(O)c1` [E61, n-octyl caffeate], the “enhancement of Btz cytotoxicity” value [14] is reported as over 6 fold, the “enhancement of the cytotoxic effects of PIs in normal cells” value [15] is reported as “failed to enhance” and the “effect on dexamethasone activity” value [16] is reported as “no effect”. The “effect on lenalidomide or doxorubicin cytotoxicity” value [17] was “did not affect”, the “inhibition of chymotrypsin-like activity of the 20S proteasome” value [18] was “did not inhibit” and the EC50 [2] was 18300 nM. The “IC50 in vitro (PDI assay, qualitative)” value [3] was “high micromolar”, the “number of CD138+ MM cells in bone marrow” value ([19]; 50 mg/kg i.p. daily, sacrificed on day 49, P=0.007) was “significant reduction” and the “treated mice that never reached the survival endpoint” value ([19]; 50 mg/kg/day i.p.) was 4 of the 11. The median survival ([19]; 50 mg/kg/day i.p., continuous dosing, vehicle 51 days) was 62 days, the “prolongation of median survival” value ([19]; 50 mg/kg/day i.p., continuous dosing, vs vehicle, N=11) was 11 days and the “tolerability (overt signs of distress, body weight)” value ([19]; continuous dosing for 40+ days, 50 mg/kg/day i.p.) was “well tolerated”. For the same compound, the “calculated intrinsic clearance in human liver microsomes” value [8] was 97.6 ± 6.0 µL/min/mg.
